The values that follow come from ChEMBL document CHEMBL3351980, “Michael acceptor approach to the design of new salvinorin A-based high affinity ligands for the kappa-opioid receptor” (Eur J Med Chem, 2014).

Test [1] has as its target T1, Kappa-type opioid receptor (Homo sapiens, UniProt P41145). The test is described as follows: Displacement of [3H]U69593 from kappa opioid receptor (unknown origin) expressed in HEK293T cells after 1.5 hrs by radioligand binding assay. It is filed as cell-based, HEK-293T. Put shortly: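 HEK293T cells stably expressing KOR were hypotonically lysed in 50 mM Tris-HCl, 10 mM MgCl2, 0.1 mM EDTA, pH 7.4, and membranes were pelleted. Samples were filtered onto PEI-soaked GF/A filters and scintillation counted. Ki came from a one-site competition fit.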

In test [2] the target is Delta-type opioid receptor (Homo sapiens, UniProt P41143). Description: Displacement of [3H]DADLE from delta opioid receptor (unknown origin) expressed in HEK293T cells after 1.5 hrs by radioligand binding assay. It is filed as cell-based, HEK-293T. Background: In a radioligand displacement assay an active substance lowers the binding of a labelled ligand.
Test [3] deals with T1, Kappa-type opioid receptor. The test is described as follows: Inhibition of human kappa opioid receptor expressed in HEK293T cells assessed as inhibition of cAMP production after 30 mins. It is filed as functional, cell-based, HEK-293T. For orientation: cAMP levels reflect the balance of adenylyl cyclase and phosphodiesterase activity.
The target in test [4] is Mu-type opioid receptor (Homo sapiens, UniProt P35372). The test is described as follows: Displacement of [3H]DAMGO from mu opioid receptor (unknown origin) expressed in HEK293T cells after 1.5 hrs by radioligand binding assay. It is filed as cell-based, HEK-293T.
The species named for test [5] is Homo sapiens. Description: Selectivity ratio of Ki for mu opioid receptor (unknown origin) to ratio of Ki for kappa opioid receptor (unknown origin).
Test [6] is filed under the species Homo sapiens. The test is described as follows: Selectivity ratio of Ki for delta opioid receptor (unknown origin) to ratio of Ki for kappa opioid receptor (unknown origin).

Chain of Delta-type opioid receptor (P41143 whole entry): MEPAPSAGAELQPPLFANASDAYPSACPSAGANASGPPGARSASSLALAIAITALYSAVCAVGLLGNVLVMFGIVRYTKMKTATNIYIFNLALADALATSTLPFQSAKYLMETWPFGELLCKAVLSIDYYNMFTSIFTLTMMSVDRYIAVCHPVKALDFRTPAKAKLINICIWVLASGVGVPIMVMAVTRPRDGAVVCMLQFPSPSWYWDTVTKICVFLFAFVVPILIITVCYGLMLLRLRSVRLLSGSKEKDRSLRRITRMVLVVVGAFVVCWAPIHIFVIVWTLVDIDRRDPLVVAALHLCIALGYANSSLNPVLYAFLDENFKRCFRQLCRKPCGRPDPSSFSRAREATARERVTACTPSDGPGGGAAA
T1 sequence (P41145 whole entry): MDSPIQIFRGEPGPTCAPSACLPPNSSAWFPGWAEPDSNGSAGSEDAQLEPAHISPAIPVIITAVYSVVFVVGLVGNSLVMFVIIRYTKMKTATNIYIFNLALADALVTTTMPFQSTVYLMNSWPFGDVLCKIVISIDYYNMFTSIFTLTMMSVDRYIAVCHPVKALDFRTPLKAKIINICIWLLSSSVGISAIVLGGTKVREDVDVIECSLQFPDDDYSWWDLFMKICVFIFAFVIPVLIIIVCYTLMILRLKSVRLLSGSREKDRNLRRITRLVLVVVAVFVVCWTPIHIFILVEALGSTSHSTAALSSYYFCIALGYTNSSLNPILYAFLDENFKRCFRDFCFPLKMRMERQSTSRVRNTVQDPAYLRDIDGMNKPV
Chain of Mu-type opioid receptor (P35372 whole entry): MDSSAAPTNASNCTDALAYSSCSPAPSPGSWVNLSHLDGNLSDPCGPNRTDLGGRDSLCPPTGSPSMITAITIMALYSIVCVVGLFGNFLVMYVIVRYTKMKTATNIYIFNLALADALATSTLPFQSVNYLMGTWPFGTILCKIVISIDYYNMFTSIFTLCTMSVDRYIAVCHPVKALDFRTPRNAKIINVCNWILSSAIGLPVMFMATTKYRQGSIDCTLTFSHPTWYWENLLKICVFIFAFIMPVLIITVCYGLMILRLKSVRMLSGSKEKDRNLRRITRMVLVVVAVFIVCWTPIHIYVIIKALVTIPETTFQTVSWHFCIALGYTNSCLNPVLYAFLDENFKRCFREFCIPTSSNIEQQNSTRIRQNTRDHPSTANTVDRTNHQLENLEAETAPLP

The term Ki denotes the equilibrium dissociation constant of an inhibitor or competing ligand from its target. A high value points to a looser hold on the target. Broadly, the EC50 is the concentration needed to bring the measured effect to its halfway point. Regarding `C=CC(=O)O[C@H]1C[C@@H](C(=O)OC)[C@]2(C)CC[C@H]3C(=O)O[C@H](c4ccoc4)C[C@]3(C)[C@H]2C1=O`, the Ki in test [1] is 18.1 nM; in test [2] it was above 10000 nM; in test [4], 979 nM. Moreover, the EC50 in test [3] was found to be 137 nM. Moreover, the Ratio Ki in test [5] was 54.

For `C=CCC(=O)O[C@H]1C[C@@H](C(=O)OC)[C@]2(C)CC[C@H]3C(=O)O[C@H](c4ccoc4)C[C@]3(C)[C@H]2C1=O`, in test [2], the Ki is 3260 nM. That is a single-digit micromolar value.

For `C/C=C(\C)C(=O)O[C@H]1C[C@@H](C(=O)OC)[C@]2(C)CC[C@H]3C(=O)O[C@H](c4ccoc4)C[C@]3(C)[C@H]2C1=O`, the results for the Ki in test [1], in test [2] and in test [4] were 153 nM, above 10000 nM and above 10000 nM, respectively. Also, the EC50 in test [3] was 477 nM.

For the compound `C/C=C/C(=O)O[C@H]1C[C@@H](C(=O)OC)[C@]2(C)CC[C@H]3C(=O)O[C@H](c4ccoc4)C[C@]3(C)[C@H]2C1=O`, the Ki is 25.3 nM in test [1], above 10000 nM in test [2] and 540 nM in test [4]. Moreover, the EC50 in test [3] was determined as 11 nM. In addition, the Ratio Ki in test [5] stood at 21.

With `COC(=O)[C@@H]1C[C@H](OC(=O)/C=C/c2ccccc2OC)C(=O)[C@H]2[C@@]1(C)CC[C@H]1C(=O)O[C@H](c3ccoc3)C[C@]21C`, the Ki was 64.9 nM in test [1], above 10000 nM in test [2] and above 10000 nM in test [4]. In test [3], the EC50 is 10 nM.

Turning to `COC(=O)[C@@H]1C[C@H](OC(=O)/C=C/c2ccccc2)C(=O)[C@H]2[C@@]1(C)CC[C@H]1C(=O)O[C@H](c3ccoc3)C[C@]21C`, the figures for the Ki in test [1], in test [2] and in test [4] were 9.6 nM, 700 nM and 52 nM, respectively. In addition, the figures for the Ratio Ki in test [6] and in test [5] were 73 and 5.4, respectively. Also, the EC50 in test [3] worked out at 7 nM.

Turning to `COC(=O)[C@@H]1C[C@H](OC(=O)/C=C/c2ccccc2C(F)(F)F)C(=O)[C@H]2[C@@]1(C)CC[C@H]1C(=O)O[C@H](c3ccoc3)C[C@]21C`, the Ki is 130 nM in test [1], above 10000 nM in test [2] and above 10000 nM in test [4]. For the same compound, the EC50 in test [3] stood at 20 nM.

Take `COC(=O)[C@@H]1C[C@H](OC(=O)/C=C/c2cc(C(F)(F)F)ccc2C(F)(F)F)C(=O)[C@H]2[C@@]1(C)CC[C@H]1C(=O)O[C@H](c3ccoc3)C[C@]21C`: the Ki in test [1] was above 10000 nM; in test [2], 5870 nM; in test [4], above 10000 nM. Also, in test [3], the EC50 was 1210 nM.

`COC(=O)[C@@H]1C[C@H](OC(=O)/C=C/c2ccc(C(F)(F)F)cc2)C(=O)[C@H]2[C@@]1(C)CC[C@H]1C(=O)O[C@H](c3ccoc3)C[C@]21C`: the Ki in test [1], in test [2] and in test [4] was above 10000 nM throughout. The Ratio Ki in test [6] and in test [5] was 1 throughout. Also, the EC50 in test [3] was found to be 642 nM.

Consider `COC(=O)[C@@H]1C[C@H](OC(=O)/C=C/c2ccc3c(c2)OCO3)C(=O)[C@H]2[C@@]1(C)CC[C@H]1C(=O)O[C@H](c3ccoc3)C[C@]21C`, for which the Ki in test [1] was 323 nM; in test [2] it was above 10000 nM; in test [4], 2820 nM. Moreover, in test [3], the EC50 is 50 nM. In addition, the Ratio Ki in test [5] was determined as 8.7.

For the compound `C=C(C)CC(=O)O[C@H]1C[C@@H](C(=O)OC)[C@]2(C)CC[C@H]3C(=O)O[C@H](c4ccoc4)C[C@]3(C)[C@H]2C1=O`, the Ki in test [1] was 6 nM; in test [2] it was above 10000 nM; in test [4] it was 362 nM. Also, in test [3], the EC50 stood at 25 nM. Moreover, in test [5], the Ratio Ki was 60.

For `COC(=O)[C@@H]1C[C@H](OC(=O)/C=C/c2ccccc2[N+](=O)[O-])C(=O)[C@H]2[C@@]1(C)CC[C@H]1C(=O)O[C@H](c3ccoc3)C[C@]21C`, the Ki in test [1] was 148 nM; in test [2], above 10000 nM; in test [4], above 10000 nM. Further, the EC50 in test [3] worked out at 33 nM.

For the compound `COC(=O)[C@@H]1C[C@H](OC(=O)/C=C/c2ccc([N+](=O)[O-])cc2)C(=O)[C@H]2[C@@]1(C)CC[C@H]1C(=O)O[C@H](c3ccoc3)C[C@]21C`, the values for the Ki in test [1], in test [2] and in test [4] were 281 nM, above 10000 nM and above 10000 nM, respectively. In addition, the EC50 in test [3] was 32 nM.

As to `COC(=O)[C@@H]1C[C@H](OC(=O)/C=C/c2ccc(OC)cc2OC)C(=O)[C@H]2[C@@]1(C)CC[C@H]1C(=O)O[C@H](c3ccoc3)C[C@]21C`, the results for the inhibitory constant (Ki) in test [1], in test [2] and in test [4] were 162 nM, above 10000 nM and above 10000 nM, respectively. In test [3], the EC50 came out at 27 nM.

Consider `COC(=O)[C@@H]1C[C@H](OC(=O)/C=C/c2cccnc2)C(=O)[C@H]2[C@@]1(C)CC[C@H]1C(=O)O[C@H](c3ccoc3)C[C@]21C`, for which the Ki in test [1] is above 10000 nM; in test [2], 4890 nM; in test [4] it was 334 nM. Further, the EC50 in test [3] turned out to be 1760 nM.

With `COC(=O)[C@@H]1C[C@H](OC(=O)/C=C/c2cc(OC)c(OC)c(OC)c2)C(=O)[C@H]2[C@@]1(C)CC[C@H]1C(=O)O[C@H](c3ccoc3)C[C@]21C`, the Ki in test [1], in test [2] and in test [4] was above 10000 nM each time. In test [3], the EC50 was found to be 1800 nM.

Turning to `C=C(C)C(=O)O[C@H]1C[C@@H](C(=O)OC)[C@]2(C)CC[C@H]3C(=O)O[C@H](c4ccoc4)C[C@]3(C)[C@H]2C1=O`, the Ki in test [1] is 34 nM; in test [2] it was 7820 nM; in test [4], above 10000 nM. Besides, in test [6], the Ratio Ki was determined as 221.

`COC(=O)[C@@H]1C[C@H](OC(=O)/C=C/c2cc(OC)ccc2OC)C(=O)[C@H]2[C@@]1(C)CC[C@H]1C(=O)O[C@H](c3ccoc3)C[C@]21C`: the results for the Ki in test [1], in test [2] and in test [4] were 581 nM, above 10000 nM and above 10000 nM, respectively. Moreover, the EC50 in test [3] amounted to 38 nM.

Regarding `COC(=O)[C@@H]1C[C@H](OC(=O)/C=C/c2ccc(OC)cc2)C(=O)[C@H]2[C@@]1(C)CC[C@H]1C(=O)O[C@H](c3ccoc3)C[C@]21C`, the Ki in test [1] is 135 nM; in test [2], above 10000 nM; in test [4], above 10000 nM. Besides, the EC50 in test [3] came to 21 nM.

Take `COC(=O)[C@@H]1C[C@H](OC(=O)/C=C/c2ccsc2)C(=O)[C@H]2[C@@]1(C)CC[C@H]1C(=O)O[C@H](c3ccoc3)C[C@]21C`: the Ki in test [1] turned out to be 304 nM; in test [2] it was 228 nM; in test [4], 18 nM. In addition, the values for the Ratio Ki in test [6] and in test [5] were 0.75 and 0.06, respectively. Further, the EC50 in test [3] turned out to be 582 nM.

Consider `COC(=O)[C@@H]1C[C@H](OC(=O)C=C(C)C)C(=O)[C@H]2[C@@]1(C)CC[C@H]1C(=O)O[C@H](c3ccoc3)C[C@]21C`, for which the inhibition constant (Ki) is 385 nM in test [1], 2630 nM in test [2] and 284 nM in test [4]. Also, the values for the Ratio Ki in test [6] and in test [5] were 6.8 and 0.73, respectively. In addition, the EC50 in test [3] is 698 nM.

With `C=CC(C)C(=O)O[C@H]1C[C@@H](C(=O)OC)[C@]2(C)CC[C@H]3C(=O)O[C@H](c4ccoc4)C[C@]3(C)[C@H]2C1=O` (some centres undefined), the Ki worked out at 28.8 nM in test [1], 3030 nM in test [2] and 439 nM in test [4]. In addition, the Ratio Ki in test [6] came to 105; in test [5], 15. The EC50 in test [3] amounted to 37 nM.
